Results reported in ChEMBL document CHEMBL4014308, “Amphiphilic Tobramycin-Lysine Conjugates Sensitize Multidrug Resistant Gram-Negative Bacteria to Rifampicin and Minocycline” (J Med Chem, 2017).
Activity calls are given as the source filed them. The calls are words filed in the database; no cut-off is given here.

What was measured:
Format in all cases: functional
Pseudomonas aeruginosa [1] = test: Potentiation of rifampicin-induced antibacterial activity against multidrug/extremely drug-resistant/colistin-susceptible Pseudomonas aeruginosa isolate P259-96918 assessed as fold reduction in rifampicin MIC at 4 ug/ml after 18 hrs by checkerboard assay relative to control
Procedure, shortened: (§1)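 Checkerboard in Mueller-Hinton broth, 10 × 7 matrix, with the adjuvant held at 4 µg/mL. Inoculum from a 0.5 McFarland suspension diluted 1:50; 18 h at 37 °C. Antibiotic MIC (lowest concentration with no growth) with adjuvant is compared with the antibiotic MIC alone, giving a fold reduction.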

Pseudomonas aeruginosa [2] = test: Antibacterial activity against multidrug/extremely drug-resistant/colistin-susceptible Pseudomonas aeruginosa isolate 100036 after 18 hrs by microtiter dilution assay; settings: isolate 100036, 18 h
Procedure, shortened: (§2)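 Broth microdilution following CLSI guidelines. An overnight culture was adjusted to 0.5 McFarland in saline, then diluted 1:50 in Mueller-Hinton broth. This inoculum was added in equal volume to 2-fold serial dilutions of agent in MHB and incubated 18 h at 37 °C. MIC was the lowest concentration with no visible growth.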

Klebsiella pneumoniae = test: Synergistic antibacterial activity against multidrug-resistant Klebsiella pneumoniae 116381 after 18 hrs in presence of rifampicin by checkerboard assay; settings: Klebsiella pneumoniae, 116381, 18 h
Procedure, shortened: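 Checkerboard in Mueller-Hinton broth: antibiotic serially diluted along one axis and adjuvant along the other (10 × 7 matrix). Inoculum was overnight culture set to 0.5 McFarland in saline, then diluted 1:50 in broth. Incubated 18 h at 37 °C. MIC was the lowest concentration with no growth. FIC index is the sum of both FICs (combination concentration ÷ MIC alone); ≤0.5 counted as synergy.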

Pseudomonas aeruginosa [3] = test: Potentiation of minocycline-induced antibacterial activity against multidrug/extremely drug-resistant/colistin-susceptible Pseudomonas aeruginosa isolate P259-96918 at 4 ug/ml after 18 hrs by checkerboard assay
Procedure, shortened: (§3)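 Checkerboard in Mueller-Hinton broth: antibiotic serially diluted along one axis and adjuvant along the other (10 × 7 matrix). Inoculum from a 0.5 McFarland saline suspension diluted 1:50 in MHB; 18 h at 37 °C, then plate read. MIC is the lowest concentration with no growth. FIC of each agent is its concentration in a no-growth well divided by its MIC alone; FIC index is the sum of both. FIC index ≤0.5 counts as synergy.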

Pseudomonas aeruginosa [4] = test: Potentiation of rifampicin-induced antibacterial activity against multidrug/extremely drug-resistant/colistin-susceptible Pseudomonas aeruginosa isolate P264-104354 at 4 ug/ml after 18 hrs by checkerboard assay
Procedure, shortened: (§4)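 Checkerboard broth microdilution in MHB: antibiotic serially diluted along one axis, adjuvant along the other (10 × 7 matrix). Inoculum from 0.5 McFarland saline suspension diluted 1:50 in MHB; 18 h at 37 °C. MIC taken as lowest concentration with no growth. FIC per agent = combination MIC/MIC alone; FIC index = sum (≤0.5 synergy).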

Acinetobacter baumannii [5] = test: Potentiation of minocycline-induced antibacterial activity against multidrug-resistant Acinetobacter baumannii 110193 at 4 ug/ml after 18 hrs by checkerboard assay; procedure, shortened: as §3
Pseudomonas aeruginosa [6] = test: Potentiation of rifampicin-induced antibacterial activity against multidrug/extremely drug-resistant/colistin-resistant Pseudomonas aeruginosa isolate 91433 assessed as fold reduction in rifampicin MIC at 4 ug/ml after 18 hrs by checkerboard assay relative to control; procedure, shortened: as §1
Pseudomonas aeruginosa [7] = test: Antibacterial activity against multidrug/extremely drug-resistant/colistin-resistant Pseudomonas aeruginosa isolate 101243 after 18 hrs by microtiter dilution assay; settings: isolate 101243, 18 h; procedure, shortened: as §2
Pseudomonas aeruginosa [8] = test: Potentiation of rifampicin-induced antibacterial activity against Pseudomonas aeruginosa PAO1 at 4 ug/ml after 18 hrs by checkerboard assay
Procedure, shortened: (§5)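 Checkerboard in MHB with a 10 × 7 matrix: antibiotic serially diluted along one axis, adjuvant along the other. Inoculum was a 1:50 dilution of a 0.5 McFarland suspension, incubated 18 h at 37 °C and read on a plate reader. Each FIC is the concentration in a no-growth well divided by the MIC alone; FIC index is their sum, with ≤0.5 taken as synergy.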

Pseudomonas aeruginosa [9] = test: Potentiation of trimethoprim-induced antibacterial activity against Pseudomonas aeruginosa PAO1 at 4 ug/ml after 18 hrs by checkerboard assay; procedure, shortened: as §4
Acinetobacter baumannii [10] = test: Antibacterial activity against multidrug-resistant Acinetobacter baumannii 110193 after 18 hrs by microtiter dilution assay; settings: Acinetobacter baumannii, 110193, 18 h; procedure, shortened: as §2
Staphylococcus aureus = test: Antibacterial activity against methicillin resistant Staphylococcus aureus ATCC 33592 after 18 hrs by microtiter dilution assay; settings: ATCC 33592, 18 h; procedure, shortened: as §2
Pseudomonas aeruginosa [11] = test: Potentiation of gentamicin-induced antibacterial activity against Pseudomonas aeruginosa PAO1 at 4 ug/ml after 18 hrs by checkerboard assay; procedure, shortened: as §3
Pseudomonas aeruginosa [12] = test: Bactericidal activity against Pseudomonas aeruginosa PAO1 at 2 times antibacterial MIC after 30 mins
Procedure, shortened: (§6)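 Time-kill with P. aeruginosa PAO1. A 0.5 McFarland suspension was diluted 1:50 in LB broth and exposed to agent in PBS (pH 7.2) at 1/2×, 1×, 2× or 4× MIC at 37 °C for 6 h. Samples at 0, 10, 30, 60, 90, 120, 240 and 360 min were serially diluted in PBS, plated on LB agar, and colonies counted after 20 h at 37 °C.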

Acinetobacter baumannii [13] = test: Synergistic antibacterial activity against multidrug-resistant Acinetobacter baumannii 110193 after 18 hrs in presence of minocycline by checkerboard assay; settings: Acinetobacter baumannii, 110193, 18 h; procedure, shortened: as §5
Pseudomonas aeruginosa [14] = test: Induction of cytoplasmic membrane depolarization in Pseudomonas aeruginosa PAO1 up to 1200 secs by diSC3-5 staining based fluorescence assay
Procedure, shortened: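 Mid-log PAO1 washed in 5 mM HEPES pH 7.4 with 20 mM glucose and resuspended to OD600 0.05. Cells were loaded with 0.2 mM EDTA and 0.4 µM diSC3-5 for 2 h at 37 °C in the dark, then equilibrated with 100 mM KCl for 30 min. Agent was added and fluorescence followed at 622/670 nm; agents tested at 32 µg/mL.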

Pseudomonas aeruginosa [15] = test: Antibacterial activity against multidrug/extremely drug-resistant/colistin-susceptible Pseudomonas aeruginosa isolate P259-96918 after 18 hrs by microtiter dilution assay; settings: isolate P259-96918, 18 h; procedure, shortened: as §2
Enterobacter cloacae [16] = test: Synergistic antibacterial activity against multidrug-resistant Enterobacter cloacae 117029 after 18 hrs in presence of minocycline by checkerboard assay; settings: Enterobacter cloacae, 117029, 18 h; procedure, shortened: as §5
[17] = test system: Stenotrophomonas maltophilia; test: Antibacterial activity against Stenotrophomonas maltophilia isolate CAN-ICU 62584 after 18 hrs by microtiter dilution assay; settings: isolate CAN-ICU 62584, 18 h
Procedure, shortened: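 Broth microdilution per CLSI. Overnight culture adjusted to 0.5 McFarland in saline, diluted 1:50 in Mueller-Hinton broth, and added to an equal volume of 2-fold serial compound dilutions in MHB. Incubated 18 h at 37 °C. MIC taken as the lowest concentration with no visible growth.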

Pseudomonas aeruginosa [18] = test: Potentiation of rifampicin-induced antibacterial activity against multidrug/extremely drug-resistant/colistin-susceptible Pseudomonas aeruginosa isolate 101885 at 4 ug/ml after 18 hrs by checkerboard assay; procedure, shortened: as §3
Pseudomonas aeruginosa [19] = test: Bactericidal activity against Pseudomonas aeruginosa PAO1 at 4 times antibacterial MIC after 10 mins; procedure, shortened: as §6
Enterobacter cloacae [20] = test: Potentiation of minocycline-induced antibacterial activity against multidrug-resistant Enterobacter cloacae 117029 at 4 ug/ml after 18 hrs by checkerboard assay; procedure, shortened: as §3

Cl.Cl.Cl.Cl.Cl.Cl.Cl.NCCCC[C@H](N)C(=O)N(CCCCCCCCCCCCO[C@@H]1[C@@H](O[C@H]2O[C@H](CO)[C@@H](O)[C@H](N)[C@H]2O)[C@H](N)C[C@H](N)[C@H]1O[C@H]1O[C@H](CN)[C@@H](O)C[C@H]1N)Cc1c2ccccc2c(Cl)c2ccccc12
fold change (FC) (Pseudomonas aeruginosa [1]): 256
MIC (Pseudomonas aeruginosa [2]): 32 µg/mL
MIC (Klebsiella pneumoniae): 4 µg/mL
fractional inhibitory concentration index (FICI) (Pseudomonas aeruginosa [3]): 0.047
fractional inhibitory concentration index (FICI) (Pseudomonas aeruginosa [4]): 0.094
fractional inhibitory concentration index (FICI) (Acinetobacter baumannii [5]): 0.63
fold change (FC) (Pseudomonas aeruginosa [6]): 8
MIC (Pseudomonas aeruginosa [7]): 16 µg/mL
fractional inhibitory concentration index (FICI) (Pseudomonas aeruginosa [8]): 0.094
fractional inhibitory concentration index (FICI) (Pseudomonas aeruginosa [9]): 0.126
MIC (Acinetobacter baumannii [10]): 16 µg/mL
MIC (Staphylococcus aureus): 8 µg/mL
fractional inhibitory concentration index (FICI) (Pseudomonas aeruginosa [11]): 1.125
Activity (Pseudomonas aeruginosa [12]): Active
MIC (Acinetobacter baumannii [13]): 2 µg/mL
Activity (Pseudomonas aeruginosa [14]): Dose-dependent effect
MIC (Pseudomonas aeruginosa [15]): 64 µg/mL
MIC (Enterobacter cloacae [16]): 8 µg/mL
MIC [17]: > 128 µg/mL
fractional inhibitory concentration index (FICI) (Pseudomonas aeruginosa [18]): 0.094
Activity (Pseudomonas aeruginosa [19]): Active
fractional inhibitory concentration index (FICI) (Enterobacter cloacae [20]): 0.062
